Consider 48 sequences from the EternaBench riboswitch data.

The series concerns MS2 coat protein. The series can be described thus: apparent Kd, MS2 coat protein; higher = weaker binding; RNA-MaP array; FMN 200 µM where present. The method in brief: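 Each design was made on Illumina sequencing-chip clusters by stalled E. coli RNA polymerase and titrated with SNAP-549-labelled MS2 coat protein from 0.7 or 1.5 nM, doubling to 3 µM, in the absence and then the presence of constant ligand. The buffer was 100 mM Tris-HCl pH 7.5, 80 mM KCl, 4 mM MgCl2, BSA, DTT, yeast tRNA and Tween-20. The apparent Kd is the median of filtered per-cluster fits of binding curves, with green signal normalised to red-channel RNA signal and control-cluster median Fmax.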

Where [1] appears, read: designed as: OFF switch for flavin mononucleotide, no ligand.
Setting [2] is: ligand present: flavin mononucleotide, designed as: OFF switch for flavin mononucleotide.
The mark [3] stands for this setting: designed as: ON switch for flavin mononucleotide, no ligand.
The mark [4] stands for this setting: ligand present: flavin mononucleotide, designed as: ON switch for flavin mononucleotide.

Turning to “UGAUCGAGAGAUCUUAGAUUCUGGUAGGAUAUACAUAUUGUAAUAUAGACAUGAGGAUCACCCAUGUAGAAGGACUAGAGUCUA”, the “apparent Kd” value was 6.6 nM under setting [1] and 11.5 nM under setting [2].

For “GAUUGACAUGAGGAUCACCCAUGUGAGGAUAUCGGCCGGAUCUUGUUAGCUUCCAUCGCGAGAAGGCACAUAGG”, the “apparent Kd” value reads like this: under setting [1], 66.1 nM; under setting [2], 73.5 nM.

Consider “CAAAACGAGGCAGGAUAUCAAUACAUGAGGAUCACCCAUGUGUGACGUAGGCCGGUCUUCGUGACUGAGAAGGGUCUCUAGUUA”, for which the “apparent Kd” value runs as follows: under setting [1], 11 nM; under setting [2], 40.5 nM.

On to “AUCAGCUGGUCAGGAUAUACGUCACUGCGUCAGCAGUGUGGUAAGAUCACAUGAGGAUCACCCAUGUAGAAGGGACGAGCUGAU”, for which the “apparent Kd” value by setting is: under setting [1], 14.5 nM; under setting [2], 286 nM.

On to “GGUGUACAUGAGGAUCACCCAUGUCGUACGACAUGAGGAUAUGUACAGACUUCGGUCUGUACAGAAGGCAUGUGUC”, for which the “apparent Kd” value is, setting by setting: under setting [3], 249 nM; under setting [4], 26.4 nM.

Turning to “AUAAUUUUAUAUAUCUUAUUUAUCAGAAGGCAUAACAUGAGGAUCACCCAUGUAUAUUAUAGUUAUGAGGAUAUGAUUUAGUUA”, the “apparent Kd” value is, setting by setting: under setting [1], 8.04 nM; under setting [2], 8.85 nM.

Turning to “GGGUACAUCGGAGGAUAUCAUGUAAAUACAUGAGGAUCACCCAUGUCGAUGGAGACAUCUGAGAUUGAGAAGGCCGAUGUACCG”, the “apparent Kd” value reads like this: under setting [3], 19.4 nM; under setting [4], 6.45 nM.

Regarding “CGAGGACAUGAGGAUCACCCAUGUAGCUACAAAAUGCAGCGACAGGAUAUCCUCUGGUUCCCAUAGGAGAAGGGUCAAACCUUG”, the “apparent Kd” value under setting [3] turned out to be 26.8 nM and the “apparent Kd” value under setting [4] came to 47.5 nM.

“CUCUUUGUUGAGGAUAUGCACCAGCUCACUGACGCAGAAGGCGACACAUGAGGAUCACCCAUGUCAGUUCGCGU”: the “apparent Kd” value by setting is: under setting [1], 17.4 nM; under setting [2], 21.5 nM.

Turning to “UAAAAGCUAGGAUAUACAUGAGGAUCACCCAUGUACCGGCUUGGCCCUGGUCCUAAAUGUAGAAGGAGCACGCC”, the “apparent Kd” value came to 15.2 nM under setting [1] and 23.9 nM under setting [2].

“AUUUUGUCAGGAUAUGAGUAGUAGGACGAAAGUGUUAUUAUUUAGAAGGGACAUGAGGAUCACCCAUGUUCCUC”: the “apparent Kd” value runs as follows: under setting [1], 12.7 nM; under setting [2], 16.2 nM.

As to “GGGCUGCGACGCAGCCCAACAAAACAUGAGGAUCACCCAUGUCAGGAUAUACCGAUGCAGCAUCUGUAGAAGGGACAGAUCCAA”, the “apparent Kd” value is, setting by setting: under setting [1], 90.4 nM; under setting [2], 92.4 nM.

As to “UUCAUCAAGGAAGGAUAUCUAUAUCCAACAUGAGGAUCACCCAUGUUGAGGAUCACCCAUGUAAAGGAGAAGGUUCAUAUAACU”, the “apparent Kd” value under setting [3] was found to be 58.1 nM and the “apparent Kd” value under setting [4] was 50.7 nM.

For the sequence “UAGUAUAAGGGCAUUAAACAUGAGGAUCACCCAUGUACAAUAGAGGAUAUGCAUUUCGGUUUAGAGUAGAAGGUUAGAGAAUAU”, the “apparent Kd” value amounted to 31.3 nM under setting [1] and 38.1 nM under setting [2].

As to “CAGCUCUGAGGAUAUCCACCCUCGUACAUGAGGAUCACCCAUGUUUCCCUCUGGGCUUUCGGAGAAGGCAGGUAUC”, the “apparent Kd” value was 59.1 nM under setting [1] and 55.3 nM under setting [2].

With “CCACGUCACAUUAACAUGAGGAUCACCCAUGUCAAAAGACAUGAGGAUAUGCAUCCUAAUUGGAUGCAGAAGGCAUGGACGUGG”, the “apparent Kd” value amounted to 475 nM under setting [3] and 36.1 nM under setting [4].

In the case of “CUCAAACAUGAGGAUCACCCAUGUGUUGUCGUGGGAGGAUAUCCCAGUUCGGUGGCGUCGGGAGAAGGCCUAUGUC”, the “apparent Kd” value is, setting by setting: under setting [3], 141 nM; under setting [4], 64.7 nM.

With “CUUUUGUGAGGAUAUUAGUAGUAAAAAAAUAAAAUUACUACUGAGAAGGCACAUGAGGAUCACCCAUGUUCUUC”, the “apparent Kd” value was determined as 19 nM under setting [1] and 98.1 nM under setting [2].

For “AGGGAGUGAGGAUAUACGAAAUAAAAAGAAGGAAAAAAAGAGUAGAAGGCACAUGAGGAUCACCCAUGUGAGAA”, the “apparent Kd” value under setting [1] is 22 nM and the “apparent Kd” value under setting [2] is 19.5 nM.

For the sequence “AUGGCGACGUAGAAGGGUGACAUGAGGAUCACCCAUGUGCCGAUACUUCUCGAGAUGUGUCGGCCACAGGAUAUACGUACCAUC”, the “apparent Kd” value under setting [3] stood at 52.3 nM and the “apparent Kd” value under setting [4] came to 58.3 nM.

With “UUGCGGUAGGAGAAGGACAGAGGCUUCAUUACAUACAUGAGGAUCACCCAUGUAGGAUAUCCUACCUAACGCGGCCUCCUCCUG”, the “apparent Kd” value is, setting by setting: under setting [1], 11.1 nM; under setting [2], 19.8 nM.

Regarding “UAAAUACAUGAGGAUCACCCAUGUGAGGAUAUCCGAUGAUUCGGAGAAAUGACCCGUUGGAGAAGGCAUAGGGC”, the “apparent Kd” value is 30.8 nM under setting [1] and 22.7 nM under setting [2].

Turning to “CAGUACUGAGGAUAUACAUGAGGAUCACCCAUGUAAAAAACCUACGAAAGUAGGACAUGUAGAAGGCAGUACUG”, the “apparent Kd” value came out at 24.2 nM under setting [1] and 76.7 nM under setting [2].

As for “UUCAUGUGAGGAUAUGUGUACUGUUUUUUGUUUAGAUGUACACAGAAGGCACAUGAGGAUCACCCAUGUAGUAC”, the “apparent Kd” value runs as follows: under setting [1], 49.5 nM; under setting [2], 20.4 nM.

Take “UGGUACUACGGAGGAUAUGGGAAGAUACAUGAGGAUCACCCAUGUUUAAGAAUGCCGAGAGGCAACUAGAAGGCCCUAGUACCU”: the “apparent Kd” value under setting [3] was determined as 401 nM and the “apparent Kd” value under setting [4] is 25.2 nM.

In the case of “UGUUAAUUGUAGAAGGGUGACAUGAGGAUCACCCAUGUACUAAUGCGAUUUACGGCGCAUGUUCCACAGGAUAUACAGUUGAGU”, the “apparent Kd” value came to 1270 nM under setting [3] and 274 nM under setting [4].

Turning to “AUAUGAGAAGCAGGAUAUGUGAAAAAAAAACAUACAGAAGGGUUUAUGGGACAACAUGAGGAUCACCCAUGUUCUCUGUGAUGA”, the “apparent Kd” value amounted to 65.2 nM under setting [3] and 71 nM under setting [4].

In the case of “AGCUGGUGACAGCAAGAAUUUUAACAUGAGGAUCACCCAUGUAGAAGGCUGUACGGUUACCGUACAGAGGAUAUACAUAGAAAG”, the “apparent Kd” value by setting is: under setting [1], 43.2 nM; under setting [2], 62.2 nM.

Turning to “GUCUACAUGACAUGAGGAUCACCCAUGUGUUAUAUUUUUACUAAGGAUAUAUUUUUAAUGUUGAGAUAGAAGGUAGUUUCGGUC”, the “apparent Kd” value turned out to be 43 nM under setting [1] and 45.5 nM under setting [2].

Take “CGAGAAAUCGUAGGAUAUGGUGAUGUACAUGAGGAUCACCCAUGUCCGUCUUCUCUCACAAGAUGCCAGAAGGACGAUUUCUGG”: the “apparent Kd” value by setting is: under setting [3], 712 nM; under setting [4], 122 nM.

“AAUGAAUUCGAGAAGGGAGAUGUGGCACUUGUUUCGAAGUUGUGAUCACUCAGGAUAUCGAAACAUGAGGAUCACCCAUGUAAA”: the “apparent Kd” value amounted to 273 nM under setting [3] and 17.5 nM under setting [4].

With “UUUGCAUGACGAGGAUAUCAUUUAUUUCUUGAUUGAGAAGGCGUUCUUUUUAAUACCUAACAUGAGGAUCACCCAUGUGACAGU”, the “apparent Kd” value is, setting by setting: under setting [3], 17.9 nM; under setting [4], 13.2 nM.

Regarding “GCCGCACAUGAGGAUCACCCAUGUAAUUACAUGGGAGGAUAUCAGUGCUCGAAAGAGCACUGAGAAGGCCUGAGGC”, the “apparent Kd” value is, setting by setting: under setting [3], 81.3 nM; under setting [4], 1070 nM.

Consider “GGUACCAUCACAGGAUAUGCUAUCCUUUGGGUAGCAGAAGGGUGUAACAUGAGGAUCACCCAUGUGGUGCCAGGGCGUGAGCCC”, for which the “apparent Kd” value is, setting by setting: under setting [3], 496 nM; under setting [4], 49.9 nM.

Take “CUAGACUUAUCAGGAUAUCAUCGCGUGGAUUAACCCUGUGAUUACAUGAGGAUCACCCAUGUGCUUGAGAAGGGAUUACUAUUU”: the “apparent Kd” value was 28.8 nM under setting [1] and 114 nM under setting [2].

Regarding “GCGAAUAAGUGAGGAUAUACAUAAUUUAUAACUGUAGAAGGCACAAACCUCAAGACAUGAGGAUCACCCAUGUGAAAUAUCGCU”, the “apparent Kd” value is, setting by setting: under setting [1], 31 nM; under setting [2], 81.8 nM.

Consider “UGGUACUAGGGAGGAUAUGGGAAGAUACAUGAGGAUCACCCAUGUUUAAGAAUGCCGAGAGGCUACUAGAAGGCCCUAGUACCU”, for which the “apparent Kd” value under setting [3] was 268 nM and the “apparent Kd” value under setting [4] was 9.69 nM.

In the case of “AAGUAGUGAGGAUAUACAUGGAUAUACAUUCAUGUGGACCUACAUGAGGAUCACCCAUGUAGAAGGCACUACUA”, the “apparent Kd” value by setting is: under setting [1], 42.6 nM; under setting [2], 61.6 nM.

On to “UUACUCAUGUAAGGAUAUGCAGCCGUUUCGGCUGCAGAAGGUACUAUAAUACAUGAGGAUCACCCAUGUCUUUUUAAAUUAGAC”, for which the “apparent Kd” value under setting [3] worked out at 111 nM and the “apparent Kd” value under setting [4] amounted to 49.7 nM.

As for “GCACUUUUAUUUGAACCGAUACGAACAUGAGGAUCACCCAUGUAGGAUAUGCUAAAAGUUGUGAUGCAGAAGGACAUUAAGUGC”, the “apparent Kd” value under setting [1] worked out at 7.73 nM and the “apparent Kd” value under setting [2] came out at 9.21 nM.

“GACAUACAUGAGGAUCACCCAUGUUCAGACGGGCAAGGAUAUGUGUGGAAACCAUACUAUACAGAAGGUGUCUGUC”: the “apparent Kd” value is 26.5 nM under setting [3] and 17.6 nM under setting [4].

In the case of “CUGUGACGGUGCGCAAGUGGACGGAGAAGGCACACAUGAGGAUCACCCAUGUGAGCCUGCUAUUGUGAGGAUAUCCGUUCGUAC”, the “apparent Kd” value is, setting by setting: under setting [1], 5.52 nM; under setting [2], 7.02 nM.

On to “GAGAAGUCAGGAUAUCCAUGGCGGCACUUGCGUGGUGGCGUGGAGAAGGGACAUGAGGAUCACCCAUGUAAAGA”, for which the “apparent Kd” value reads like this: under setting [1], 52.7 nM; under setting [2], 36.8 nM.

For the sequence “AUAAGCUCGUCAGGAUAUACGUCACUGCUUCGGCAGUGAGGUAAGAUCACAUGAGGAUCACCCAUGUAGAAGGGACGAGCUUAU”, the “apparent Kd” value runs as follows: under setting [1], 5.65 nM; under setting [2], 14.4 nM.

As to “UUUUAACAUGAGGAUCACCCAUGUGAGGAUAUCGAAAUUUAUAUUUAUAUUUAUUAAUCGAGAAGGCACAUUUU”, the “apparent Kd” value stood at 132 nM under setting [1] and 162 nM under setting [2].

Regarding “AACGUGGCAAAGGAUAUCCACACGGCAAAGCCGGGAGAAGGUUGCACAUGAGGAUCACCCAUGUGAACCAAACA”, the “apparent Kd” value under setting [1] amounted to 14.9 nM and the “apparent Kd” value under setting [2] came to 17.8 nM.

As for “GUCAGCUCGUGAGGAUAUACAUCACUGCUUCGGCAGUGUAUUAAGAGUACAUGAGGAUCACCCAUGUAGAAGGCACGAGCUGAU”, the “apparent Kd” value worked out at 17.3 nM under setting [1] and 19.6 nM under setting [2].

“UACAUUACUUAGAAGGGAUAUAUAUAAUUUUAGUCAGGAUAUAGAUACAGUACAACAUGAGGACAUGAGGAUCACCCAUGUAUU”: the “apparent Kd” value is 29.8 nM under setting [3] and 20.8 nM under setting [4].

The term apparent Kd denotes the concentration giving half-maximal binding under the conditions of the assay.
